Measurements as given in ChEMBL document CHEMBL3091445, “The 3,7-diazabicyclo[3.3.1]nonane scaffold for subtype selective nicotinic acetylcholine receptor ligands. Part 2: carboxamide derivatives with different spacer motifs” (Bioorg Med Chem, 2013).
Calls of active or inactive are those of the source. The calls are words filed in the database; no cut-off is given here.

Experiments:
[1] = molecular target: T1, Neuronal acetylcholine receptor; alpha4/beta2 (Homo sapiens) (UniProt P17787+P43681); experiment: Partial agonist activity at human alpha4beta2 nAChR expressed in Xenopus oocytes at 10 uM incubated for 8 secs followed by compound washout measured after 241 secs by two-electrode voltage clamp technique; type: cell-based
[2] = molecular target: T2, Nicotinic acetylcholine receptor alpha1/beta1/epsilon/delta (Mus musculus) (UniProt P04756+P09690+P02716+P20782); experiment: Agonist activity at mouse muscle alpha1beta1epsilondelta nAChR expressed in Xenopus oocytes at 10 uM incubated for 8 secs followed by compound washout measured after 241 secs by two-electrode voltage clamp technique; type: cell-based
[3] = molecular target: T2, Nicotinic acetylcholine receptor alpha1/beta1/epsilon/delta (Mus musculus); experiment: Agonist activity at mouse muscle alpha1beta1epsilondelta nAChR expressed in Xenopus oocytes at 1 uM incubated for 8 secs followed by compound washout measured after 241 secs by two-electrode voltage clamp technique; type: cell-based
[4] = molecular target: T3, Neuronal acetylcholine receptor; alpha3/beta4 (Homo sapiens) (UniProt P30926+P32297); experiment: Antagonist activity at human alpha3beta4 nAChR expressed in Xenopus oocytes at 1 uM incubated for 8 secs followed by compound washout measured after 241 secs by two-electrode voltage clamp technique; type: cell-based
[5] = molecular target: T3, Neuronal acetylcholine receptor; alpha3/beta4 (Homo sapiens); experiment: Agonist activity at human alpha3beta4 nAChR expressed in Xenopus oocytes at 1 uM incubated for 8 secs followed by compound washout measured after 241 secs by two-electrode voltage clamp technique; type: cell-based
[6] = molecular target: T1, Neuronal acetylcholine receptor; alpha4/beta2 (Homo sapiens); experiment: Partial agonist activity at human alpha4beta2 nAChR expressed in Xenopus oocytes at 1 uM incubated for 8 secs followed by compound washout measured after 241 secs by two-electrode voltage clamp technique; type: cell-based
[7] = molecular target: Neuronal acetylcholine receptor subunit alpha-7 (Homo sapiens) (UniProt P36544); experiment: Agonist activity at human alpha7 nAChR expressed in Xenopus oocytes at 1 uM incubated for 12 secs followed by compound washout measured after 181 secs by two-electrode voltage clamp technique; type: cell-based
Sequence of Neuronal acetylcholine receptor subunit alpha-7 (Homo sapiens) (P36544 whole entry): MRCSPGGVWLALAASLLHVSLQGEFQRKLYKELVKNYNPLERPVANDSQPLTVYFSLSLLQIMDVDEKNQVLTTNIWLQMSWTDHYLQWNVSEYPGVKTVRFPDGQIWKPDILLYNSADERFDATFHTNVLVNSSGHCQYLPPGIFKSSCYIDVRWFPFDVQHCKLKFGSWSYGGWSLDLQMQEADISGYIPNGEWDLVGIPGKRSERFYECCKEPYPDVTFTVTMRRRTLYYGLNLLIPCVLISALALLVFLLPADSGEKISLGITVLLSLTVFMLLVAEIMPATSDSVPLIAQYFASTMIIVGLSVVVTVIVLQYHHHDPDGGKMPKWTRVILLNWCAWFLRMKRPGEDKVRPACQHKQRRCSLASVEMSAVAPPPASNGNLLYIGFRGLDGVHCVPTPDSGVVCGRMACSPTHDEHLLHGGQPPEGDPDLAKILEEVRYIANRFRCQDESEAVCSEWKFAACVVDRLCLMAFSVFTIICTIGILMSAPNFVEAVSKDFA

[8] = molecular target: Neuronal acetylcholine receptor subunit alpha-7 (Homo sapiens) (UniProt P36544); experiment: Antagonist activity at human alpha7 nAChR expressed in Xenopus oocytes assessed as inhibition of acetylcholine-induced effect at 1 uM incubated for 12 secs followed by compound washout measured after 181 secs by two-electrode voltage clamp technique; type: cell-based
[9] = molecular target: T2, Nicotinic acetylcholine receptor alpha1/beta1/epsilon/delta (Mus musculus); experiment: Antagonist activity at mouse muscle alpha1beta1epsilondelta nAChR expressed in Xenopus oocytes assessed as inhibition of acetylcholine-induced effect at 1 uM incubated for 8 secs followed by compound washout measured after 241 secs by two-electrode voltage clamp technique; type: cell-based
[10] = molecular target: T3, Neuronal acetylcholine receptor; alpha3/beta4 (Homo sapiens); experiment: Agonist activity at human alpha3beta4 nAChR expressed in Xenopus oocytes at 10 uM incubated for 8 secs followed by compound washout measured after 241 secs by two-electrode voltage clamp technique; type: cell-based
[11] = Displacement of [3H]epibatidine from Torpedo californica electroplax (alpha1)2beta1gammadelta nAChR after 90 mins by liquid scintillation counting analysis; parameters: species or system Tetronarce californica
[12] = molecular target: Neuronal acetylcholine receptor subunit alpha-7 (Rattus norvegicus, UniProt Q05941); experiment: Displacement of [3H]methyllycaconitine from Sprague-Dawley rat brain alpha7 nAChR after 120 mins by liquid scintillation counting analysis; type: tissue-based
Sequence of Neuronal acetylcholine receptor subunit alpha-7 (Q05941 whole entry): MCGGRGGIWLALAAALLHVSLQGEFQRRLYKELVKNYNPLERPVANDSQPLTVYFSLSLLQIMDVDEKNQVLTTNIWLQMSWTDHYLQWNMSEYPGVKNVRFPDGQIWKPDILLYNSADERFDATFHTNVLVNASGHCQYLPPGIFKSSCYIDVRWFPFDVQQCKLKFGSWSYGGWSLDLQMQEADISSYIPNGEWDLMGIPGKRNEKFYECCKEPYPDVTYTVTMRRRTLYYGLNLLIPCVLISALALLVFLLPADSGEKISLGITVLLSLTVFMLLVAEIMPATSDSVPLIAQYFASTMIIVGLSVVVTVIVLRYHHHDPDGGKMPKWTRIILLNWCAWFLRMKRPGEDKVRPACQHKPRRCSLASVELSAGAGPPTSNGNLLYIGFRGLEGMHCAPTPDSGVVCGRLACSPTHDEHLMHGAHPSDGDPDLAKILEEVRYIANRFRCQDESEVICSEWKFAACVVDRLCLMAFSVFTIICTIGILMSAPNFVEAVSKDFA
Summary of the method: (§1)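 Radioligand competition binding gave Ki values, reported as mean ± SEM from 2–10 independent experiments.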

[13] = Displacement of [3H]epibatidine from calf adrenal alpha3beta4 nAChR after 90 mins by liquid scintillation counting analysis; parameters: species or system Bos taurus
[14] = molecular target: Neuronal acetylcholine receptor; alpha4/beta2 (Rattus norvegicus, UniProt P09483+P12390); experiment: Displacement of [3H]epibatidine from Sprague-Dawley rat brain alpha4beta2 nAChR after 90 mins by liquid scintillation counting analysis; summary of the method: as §1
Sequence of Neuronal acetylcholine receptor; alpha4/beta2 (P09483 whole entry): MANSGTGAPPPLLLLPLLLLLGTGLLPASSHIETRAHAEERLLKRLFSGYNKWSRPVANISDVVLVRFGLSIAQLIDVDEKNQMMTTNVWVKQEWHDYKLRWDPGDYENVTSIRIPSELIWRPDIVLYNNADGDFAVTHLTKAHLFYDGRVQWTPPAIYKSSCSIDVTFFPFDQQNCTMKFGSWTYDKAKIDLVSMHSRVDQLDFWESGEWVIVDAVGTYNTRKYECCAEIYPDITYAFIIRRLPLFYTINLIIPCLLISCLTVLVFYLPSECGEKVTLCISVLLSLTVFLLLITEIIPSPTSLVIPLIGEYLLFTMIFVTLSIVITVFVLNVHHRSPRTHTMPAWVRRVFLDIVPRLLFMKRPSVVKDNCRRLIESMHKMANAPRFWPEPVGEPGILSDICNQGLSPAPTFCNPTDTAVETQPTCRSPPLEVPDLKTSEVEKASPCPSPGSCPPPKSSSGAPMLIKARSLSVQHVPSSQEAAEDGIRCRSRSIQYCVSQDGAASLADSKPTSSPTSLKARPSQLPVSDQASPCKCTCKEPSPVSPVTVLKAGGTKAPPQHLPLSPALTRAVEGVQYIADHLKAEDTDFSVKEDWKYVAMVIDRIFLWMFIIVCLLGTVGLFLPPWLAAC
Sequence of Neuronal acetylcholine receptor; alpha4/beta2 (P12390 whole entry): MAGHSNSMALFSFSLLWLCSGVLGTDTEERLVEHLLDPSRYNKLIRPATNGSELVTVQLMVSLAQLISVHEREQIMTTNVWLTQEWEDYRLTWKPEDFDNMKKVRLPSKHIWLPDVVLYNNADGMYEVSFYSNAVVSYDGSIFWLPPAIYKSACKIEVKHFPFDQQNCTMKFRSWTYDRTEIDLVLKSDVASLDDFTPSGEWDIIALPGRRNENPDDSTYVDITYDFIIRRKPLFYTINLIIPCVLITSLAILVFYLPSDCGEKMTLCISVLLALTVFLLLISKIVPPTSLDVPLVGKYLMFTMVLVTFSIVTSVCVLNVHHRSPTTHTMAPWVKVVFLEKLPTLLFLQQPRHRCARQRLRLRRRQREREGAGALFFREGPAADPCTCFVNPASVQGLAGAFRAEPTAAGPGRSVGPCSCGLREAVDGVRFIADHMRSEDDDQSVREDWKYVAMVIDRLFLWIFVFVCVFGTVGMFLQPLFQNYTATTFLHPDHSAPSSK

Structure (SMILES)	Activity [1]	Activity [2]	Activity [3]	Activity [4]	Activity [5]	Activity [6]	Activity [7]	inhibition [8]	inhibition [9]	Activity [10]	Ki [11]	Ki [12]	Ki [13]	Ki [14]
O=C(Cc1cccnc1)N1C[C@@H]2CNC[C@@H](C2)C1	Active	inactive	inactive	inactive	inactive	Active	inactive	inactive	inactive	inactive	> 5 µM	> 1 µM	> 1 µM	0.0112 µM
O=C(CCc1ccccc1)N1C[C@@H]2CNC[C@@H](C2)C1	Active	inactive	inactive	inactive	inactive	Active	inactive	inactive	inactive	inactive	–	> 10 µM	0.396 µM	0.0525 µM
O=C(CCc1cccnc1)N1C[C@@H]2CNC[C@@H](C2)C1	Active	inactive	–	inactive	–	–	–	inactive	inactive	inactive	> 5 µM	> 5 µM	> 5 µM	0.039 µM
O=C(/C=C/c1ccncc1)N1C[C@@H]2CNC[C@@H](C2)C1	Active	inactive	inactive	inactive	inactive	Active	inactive	inactive	inactive	inactive	> 5 µM	> 10 µM	> 1 µM	0.00103 µM
COc1ccc(C#CC(=O)N2C[C@@H]3CNC[C@@H](C3)C2)cc1	–	–	–	–	–	–	–	–	–	–	> 5 µM	> 1 µM	> 1 µM	0.0078 µM
O=C(c1ccc(-c2ccccc2)cc1)N1C[C@@H]2CNC[C@@H](C2)C1	–	–	–	–	–	–	–	–	–	–	–	–	1.09 µM	–
COc1cccc(C#CC(=O)N2C[C@@H]3CNC[C@@H](C3)C2)c1	–	–	–	–	–	–	–	–	–	–	> 5 µM	> 1 µM	> 1 µM	0.0063 µM
Cc1ccc(C#CC(=O)N2C[C@@H]3CNC[C@@H](C3)C2)cc1	–	–	–	–	–	–	–	–	–	–	> 5 µM	> 1 µM	> 1 µM	0.0109 µM
O=C(Cc1c(F)c(F)c(F)c(F)c1F)N1C[C@@H]2CNC[C@@H](C2)C1	–	–	–	–	–	–	–	–	–	–	–	–	–	> 5 µM
O=C(C#Cc1cccc2ccccc12)N1C[C@@H]2CNC[C@@H](C2)C1	–	–	–	–	–	–	–	–	–	–	> 5 µM	> 1 µM	> 1 µM	0.046 µM
COc1ccc(/C=C/C(=O)N2C[C@@H]3CNC[C@@H](C3)C2)cc1	Active	inactive	inactive	inactive	inactive	Active	inactive	inactive	inactive	inactive	–	–	–	0.0396 µM
O=C(/C=C/c1cccc(Cl)c1)N1C[C@@H]2CNC[C@@H](C2)C1	Active	inactive	–	inactive	–	–	–	inactive	inactive	inactive	–	> 10 µM	–	0.0237 µM
O=C(c1csc(-c2ccncc2)n1)N1C[C@@H]2CNC[C@@H](C2)C1	–	–	–	–	–	–	–	–	–	–	–	–	–	> 1 µM
O=C(Cc1ccc2ccccc2c1)N1C[C@@H]2CNC[C@@H](C2)C1	Active	inactive	–	inactive	–	–	–	inactive	inactive	inactive	> 5 µM	> 1 µM	> 1 µM	0.0102 µM
O=C(/C=C/c1ccc(F)cc1)N1C[C@@H]2CNC[C@@H](C2)C1	Active	inactive	–	inactive	–	–	–	inactive	inactive	–	> 10 µM	> 5 µM	> 5 µM	0.0207 µM
O=C(C#Cc1cccc(F)c1)N1C[C@@H]2CNC[C@@H](C2)C1	–	–	–	–	–	–	–	–	–	–	> 5 µM	> 1 µM	> 1 µM	0.0071 µM
O=c1c(-c2ccncc2)ccc2n1C[C@@H]1CNC[C@H]2C1	–	–	–	–	–	–	–	–	–	–	> 10 µM	> 10 µM	–	0.0039 µM
O=c1cccc2n1C[C@@H]1CNC[C@H]2C1 [CYTISINICLINE]	–	–	–	–	–	–	–	–	–	–	1.3 µM	0.261 µM	0.018 µM	–

Structure (SMILES)	Activity [1]	Activity [2]	Activity [3]	Activity [4]	Activity [5]	Activity [6]	Activity [7]	inhibition [8]	inhibition [9]	Activity [10]	Ki [11]	Ki [12]	Ki [13]	Ki [14]
O=C(/C=C/c1cccc(Br)c1)N1C[C@@H]2CNC[C@@H](C2)C1	–	–	–	–	–	–	–	–	–	–	–	> 10 µM	–	0.0246 µM
O=C(c1ccccc1)N1C[C@@H]2CNC[C@@H](C2)C1	–	–	–	–	–	–	–	–	–	–	> 10 µM	–	> 5 µM	–
O=C(/C=C/c1ccsc1)N1C[C@@H]2CNC[C@@H](C2)C1	Active	inactive	–	inactive	–	–	–	inactive	inactive	inactive	–	> 10 µM	–	0.0571 µM
O=C(/C=C/c1cccc([N+](=O)[O-])c1)N1C[C@@H]2CNC[C@@H](C2)C1	–	–	–	–	–	–	–	–	–	–	> 10 µM	–	> 1 µM	0.0389 µM
O=c1c(-c2ccc3c(c2)OCO3)ccc2n1C[C@@H]1CNC[C@H]2C1	–	–	–	–	–	–	–	–	–	–	> 10 µM	> 10 µM	> 10 µM	0.11 µM
COc1ccccc1/C=C/C(=O)N1C[C@@H]2CNC[C@@H](C2)C1	–	–	–	–	–	–	–	–	–	–	> 10 µM	–	–	0.172 µM
O=c1c(-c2cccnc2)ccc2n1C[C@@H]1CNC[C@H]2C1	–	–	–	–	–	–	–	–	–	–	> 5 µM	–	–	–
O=C(C#Cc1ccccc1)N1C[C@@H]2CNC[C@@H](C2)C1	Active	inactive	–	inactive	–	–	–	inactive	inactive	inactive	> 1 µM	> 5 µM	> 1 µM	0.0109 µM
O=c1c(-c2ccccc2)ccc2n1C[C@@H]1CNC[C@H]2C1	–	–	–	–	–	–	–	–	–	–	> 10 µM	> 10 µM	> 10 µM	0.128 µM
Cc1cc(CC(=O)N2C[C@@H]3CNC[C@@H](C3)C2)on1	–	–	inactive	inactive	inactive	Active	inactive	inactive	inactive	–	–	> 1 µM	> 1 µM	0.0469 µM
O=C(/C=C/c1ccco1)N1C[C@@H]2CNC[C@@H](C2)C1	–	–	–	–	–	–	–	–	–	–	> 5 µM	> 1 µM	> 1 µM	0.288 µM
COc1ccccc1C#CC(=O)N1C[C@@H]2CNC[C@@H](C2)C1	–	–	–	–	–	–	–	–	–	–	> 5 µM	> 1 µM	> 1 µM	0.242 µM
COc1cc(CCC(=O)N2C[C@@H]3CNC[C@@H](C3)C2)cc(OC)c1OC	–	–	–	–	–	–	–	–	–	–	–	> 10 µM	> 5 µM	0.233 µM
O=C(/C=C/c1cccs1)N1C[C@@H]2CNC[C@@H](C2)C1	–	–	–	–	–	–	–	–	–	–	–	> 10 µM	2 µM	0.0969 µM
O=C(/C=C/c1cccc2ccccc12)N1C[C@@H]2CNC[C@@H](C2)C1	–	–	–	–	–	–	–	–	–	–	> 5 µM	> 1 µM	> 5 µM	0.297 µM
O=C(COc1ccccc1Cl)N1C[C@@H]2CNC[C@@H](C2)C1	–	–	–	–	–	–	–	–	–	–	> 5 µM	> 5 µM	> 5 µM	0.548 µM
O=C(Cc1ccccc1)N1C[C@@H]2CNC[C@@H](C2)C1	Active	inactive	inactive	inactive	inactive	Active	inactive	inactive	inactive	inactive	–	> 10 µM	–	0.0576 µM
